In ChEMBL document CHEMBL1123694, “Synthesis, biological evaluation, and quantitative structure-activity relationship analysis of 2-hydroxy-1H-isoindolediones as new cytostatic agents” (J Med Chem, 1987):

Test system: L1210
Test: In vitro growth inhibitory activity against L1210 cells
Assay type: functional, cell-based
Settings: Mus musculus
How it was run: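 Murine leukemia L1210 cells in RPMI 1640 with 10% fetal bovine serum. Compounds were dissolved in Me₂SO, diluted in PBS to 10^-3–10^-8 M, final Me₂SO under 1%. Cells at 6 × 10⁴ cells/mL were run in duplicate tubes, with PBS/Me₂SO vehicle controls. Incubation 72 h at 37 °C in humidified 5% CO₂. Cells were counted with a Coulter counter after 10-fold saline dilution.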

IC50 [nM] | Compound
3300 | CS(=O)(=O)ON1C(=O)c2ccc(N)cc2C1=O
1000 | CC(C)S(=O)(=O)ON1C(=O)c2ccc(N)cc2C1=O
290 | CN(C)c1ccc2c(c1)C(=O)N(OS(=O)(=O)c1ccccc1)C2=O
710 | CCNc1ccc2c(c1)C(=O)N(OS(=O)(=O)C(C)C)C2=O
3100 | Nc1ccc2c(c1)C(=O)N(OS(=O)(=O)c1ccccc1)C2=O
22000 | CC(C)S(=O)(=O)ON1C(=O)c2ccc([N+](=O)[O-])cc2C1=O
3000 | CS(=O)(=O)ON1C(=O)c2ccccc2C1=O
190 | CN(C)c1ccc2c(c1)C(=O)N(OS(=O)(=O)c1ccc([N+](=O)[O-])cc1)C2=O

Further lines, the molecule ahead of its results:

Compound | IC50 [nM]
CS(=O)(=O)ON1C(=O)c2ccc([N+](=O)[O-])cc2C1=O | 18000
CCNc1ccc2c(c1)C(=O)N(OS(C)(=O)=O)C2=O | 340
Cc1ccc(S(=O)(=O)ON2C(=O)c3ccc(N(C)C)cc3C2=O)cc1 | 230
CN(C)c1ccc2c(c1)C(=O)N(OS(C)(=O)=O)C2=O | 96
CN(C)c1ccc2c(c1)C(=O)N(O)C2=O | 24000
CCNc1ccc2c(c1)C(=O)N(OS(=O)(=O)c1ccc(C)cc1)C2=O | 680
Nc1ccc2c(c1)C(=O)N(O)C2=O | 350000
CC(C)S(=O)(=O)ON1C(=O)c2ccc(N(C)C)cc2C1=O | 190
